The text below walks through data of ChEMBL document CHEMBL4619808, “Tailoring the Physicochemical Properties of Antimicrobial Peptides onto a Thiazole-Based γ-Peptide Foldamer” (J Med Chem, 2020).

Series [1] concerns Candida albicans. As to the kind of experiment: Antimicrobial activity against Candida albicans ATCC 10231 assessed as inhibition of microbial growth incubated for 48 hrs. Format: functional. As to conditions: ATCC 10231, 48 h. An outline of the steps: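 C. albicans grown 48 h on Sabouraud at 20–25°C, suspended to 10⁸ CFU/mL, then diluted to 10⁶ CFU/mL in double-strength Mueller-Hinton broth. Two-fold serial dilutions in water (pH 7.4–7.7) mixed 1:1 with inoculum. Incubation 48 h at 25°C. MIC is the lowest concentration inhibiting growth. Duplicate wells, three independent experiments.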

The test system of series [2] is Enterococcus faecalis. In words: Antimicrobial activity against Enterococcus faecalis ATCC 29121 assessed as inhibition of microbial growth incubated for 24 hrs. Format: functional. The settings on record: ATCC 29121, 24 h. An outline of the steps:
(§1)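 Broth microdilution. Strains grown overnight on TSA at 37°C, suspended to 10⁸ CFU/mL in Tryptone-Sel, then diluted to 10⁶ CFU/mL in double-strength Mueller-Hinton broth. Two-fold serial dilutions in sterile water (pH 7.4–7.7) mixed 1:1 with inoculum. Incubation 24 h at 37°C. MIC is the lowest concentration inhibiting growth. Duplicate wells, three independent experiments.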

Series [3] relates to Escherichia coli. As to the kind of experiment: Microbicidal activity against Escherichia coli ATCC 8739 assessed as inhibition of colony growth incubated for 24 hrs followed by replating and further incubated for 24 hrs. Format: functional. The settings on record: ATCC 8739, 24 h.
Series [4] has as its system Staphylococcus aureus. In words: Antimicrobial activity against Staphylococcus aureus ATCC 6538 assessed as inhibition of microbial growth incubated for 24 hrs. Format: functional. The settings on record: ATCC 6538, 24 h. An outline of the steps:
as §1

The test system of series [5] is Pseudomonas aeruginosa. In words: Antimicrobial activity against Pseudomonas aeruginosa ATCC 9027 assessed as inhibition of microbial growth incubated for 24 hrs. The settings on record: ATCC 9027, 24 h. Format: functional. An outline of the steps: as §1
For series [6], the system named is Staphylococcus aureus. In words: Microbicidal activity against Staphylococcus aureus ATCC 6538 assessed as inhibition of colony growth incubated for 24 hrs followed by replating and further incubated for 24 hrs. Format: functional. The settings on record: ATCC 6538, 24 h.
Series [7] deals with Escherichia coli. In words: Antimicrobial activity against Escherichia coli ATCC 8739 assessed as inhibition of microbial growth incubated for 24 hrs. Format: functional. As to conditions: ATCC 8739, 24 h. An outline of the steps:
as §1

For series [8], the system named is Bacillus subtilis. In words: Antimicrobial activity against Bacillus subtilis ATCC 6633 assessed as inhibition of microbial growth incubated for 24 hrs. The settings on record: ATCC 6633, 24 h. Format: functional. In short, it runs like this: as §1
The subject of series [9] is Pseudomonas aeruginosa. As to the kind of experiment: Microbicidal activity against Pseudomonas aeruginosa ATCC 9027 assessed as inhibition of colony growth incubated for 24 hrs followed by replating and further incubated for 24 hrs. Format: functional. As to conditions: ATCC 9027, 24 h.
Series [10] in a line: Hemolytic activity in human RBC assessed as induction of hemolysis incubated for 1 hr. Format: cell-based, Erythrocyte. The settings on record: red blood cells (erythrocytes), read-out: HD50. In short, it runs like this:
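Human RBCs washed in PBS and used at 5% packed cell volume, mixed 1:1 with two-fold serial dilutions in PBS (pH 7.4–7.7). Incubation 1 h at 37°C, then centrifugation at 1500g for 10 min at 5°C. Supernatant absorbance read at 490 nm against PBS (0%) and 1% SDS/Tris (100%) controls. HC50 from three independent experiments, double duplicate.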

Series [11] concerns Candida albicans. As to the kind of experiment: Microbicidal activity against Candida albicans ATCC 10231 assessed as inhibition of colony growth incubated for 48 hrs followed by replating and further incubated for 48 hrs. As to conditions: ATCC 10231, 48 h. Format: functional.
The test system of series [12] is Enterococcus faecalis. In words: Microbicidal activity against Enterococcus faecalis ATCC 29121 assessed as inhibition of colony growth incubated for 24 hrs followed by replating and further incubated for 24 hrs. Format: functional. As to conditions: ATCC 29121, 24 h.
Series [13] concerns Bacillus subtilis. In words: Microbicidal activity against Bacillus subtilis ATCC 6633 assessed as inhibition of colony growth incubated for 24 hrs followed by replating and further incubated for 24 hrs. As to conditions: ATCC 6633, 24 h. Format: functional.

In brackets after ≈: the same amount, converted by molar mass. A value given as a limit tells only on which side of the number the result lay.

The term MIC denotes the lowest concentration that inhibits growth of the organism. As to `CC(=O)N[C@@H](CCCCN)c1nc(C)sc1C(=O)N[C@@H](C)c1nc(C)sc1C(=O)N[C@@H](C)c1nc(CCCCN)sc1C(=O)N[C@@H](C)c1nc(C)sc1C(=O)N[C@@H](C)c1nc(CCCCN)sc1C(=O)N[C@@H](CCCCN)c1nc(C)sc1C(=O)N[C@@H](C)c1nc(CCCCN)sc1C(=O)N[C@@H](CCCCN)c1nc(C)sc1C(=O)N[C@@H](C)c1nc(C)sc1C(=O)N[C@@H](C)c1nc(C)sc1C(=O)N[C@@H](C)c1nc(CCCCN)sc1C(=O)N[C@@H](CCCCN)c1nc(C)sc1C(N)=O`, the MIC was 50 µM in series [1]; greater than 150 µM in series [2]; 100 µM in series [4]; 100 µM in series [5]; 5.2 µM in series [7]; 0.8 µM in [8]. The MBC in series [3] is 8.3 µM (≈ 21 µg/mL); in series [6] it was greater than 100 µM; in series [9], greater than 100 µM; in series [11], 62.5 µM (≈ 158 µg/mL); in [12], greater than 150 µM; in series [13], 0.8 µM (≈ 2.03 µg/mL). Further, in series [10], the HC50 at 1 h was greater than 100 µM.

In the case of `CC(=O)N[C@@H](CCCNC(=N)N)c1nc(C)sc1C(=O)N[C@@H](C)c1nc(C)sc1C(=O)N[C@@H](C)c1nc(C)sc1C(=O)N[C@@H](CCCNC(=N)N)c1nc(C)sc1C(=O)N[C@@H](C)c1nc(C)sc1C(=O)N[C@@H](C)c1nc(C)sc1C(=O)N[C@@H](CCCNC(=N)N)c1nc(C)sc1C(=O)N[C@@H](C)c1nc(C)sc1C(=O)N[C@@H](C)c1nc(C)sc1C(=O)N[C@@H](CCCNC(=N)N)c1nc(C)sc1C(=O)N[C@@H](C)c1nc(C)sc1C(=O)N[C@@H](C)c1nc(C)sc1C(N)=O`, the minimal inhibitory concentration (MIC) in series [1] is 25 µM; in [2], 3.1 µM; in [4] it was 3.1 µM; in [5], greater than 100 µM; in series [7] it was 23 µM; in series [8], 0.5 µM. The MBC in [3] is 30 µM (≈ 72.5 µg/mL); in [6], 8.3 µM (≈ 20.1 µg/mL); in series [11], 50 µM (≈ 121 µg/mL); in series [12] it was 11.5 µM (≈ 27.8 µg/mL); in series [13], 0.5 µM (≈ 1.21 µg/mL). Further, the HC50 at 1 h in series [10] was determined as 46 µM.

Consider `CC(=O)N[C@@H](CCCCN)c1nc(C)sc1C(=O)N[C@@H](C)c1nc(CCCCN)sc1C(=O)N[C@@H](C)c1nc(C)sc1C(=O)N[C@@H](CCCCN)c1nc(C)sc1C(=O)N[C@@H](C)c1nc(CCCCN)sc1C(=O)N[C@@H](C)c1nc(C)sc1C(N)=O`, for which the MIC in series [1] was 62.5 µM; in series [2], greater than 150 µM; in series [4], greater than 150 µM; in series [5], greater than 150 µM; in series [7], greater than 150 µM; in series [8], 30 µM. Moreover, the MBC in series [3] is greater than 150 µM; in [6] it was greater than 150 µM; in series [9], greater than 150 µM; in series [11], 130 µM (≈ 169 µg/mL); in series [12] it was greater than 150 µM; in [13], 30 µM (≈ 38.9 µg/mL). In addition, the HC50 at 1 h in series [10] was greater than 100 µM.

Turning to `CC[C@H](C)[C@H](NC(=O)CN)C(=O)NCC(=O)N[C@@H](C)C(=O)N[C@H](C(=O)N[C@@H](CC(C)C)C(=O)N[C@@H](CCCCN)C(=O)N[C@H](C(=O)N[C@@H](CC(C)C)C(=O)N[C@H](C(=O)N[C@H](C(=O)NCC(=O)N[C@@H](CC(C)C)C(=O)N1CCC[C@H]1C(=O)N[C@@H](C)C(=O)N[C@@H](CC(C)C)C(=O)N[C@H](C(=O)N[C@@H](CO)C(=O)N[C@@H](Cc1c[nH]c2ccccc12)C(=O)N[C@H](C(=O)N[C@@H](CCCCN)C(=O)N[C@@H](CCCNC(=N)N)C(=O)N[C@@H](CCCCN)C(=O)N[C@@H](CCCNC(=N)N)C(=O)N[C@@H](CCC(N)=O)C(=O)N[C@@H](CCC(N)=O)C(N)=O)[C@@H](C)CC)[C@@H](C)CC)[C@@H](C)O)[C@@H](C)O)C(C)C)C(C)C` [MELITTIN], the MIC in [1] and in [2] was 1.6 µM in each case. For the same compound, the MBC in [3] is 4.7 µM (≈ 13.4 µg/mL); in [6], 1.2 µM (≈ 3.42 µg/mL); in series [9], 3.1 µM (≈ 8.82 µg/mL); in series [11], 1.6 µM (≈ 4.55 µg/mL); in series [12], 1.6 µM (≈ 4.55 µg/mL); in series [13] it was 1.1 µM (≈ 3.13 µg/mL).

Turning to `CC(=O)N[C@@H](CCCCN)c1nc(C)sc1C(=O)N[C@@H](C)c1nc(CCCCN)sc1C(=O)N[C@@H](C)c1nc(C)sc1C(=O)N[C@@H](CCCCN)c1nc(C)sc1C(=O)N[C@@H](C)c1nc(CCCCN)sc1C(=O)N[C@@H](C)c1nc(C)sc1C(=O)N[C@@H](CCCCN)c1nc(C)sc1C(=O)N[C@@H](C)c1nc(CCCCN)sc1C(=O)N[C@@H](C)c1nc(C)sc1C(N)=O`, the MIC is 10.4 µM in series [1]; greater than 150 µM in series [2]; greater than 150 µM in series [4]; 42 µM in series [5]; 5.2 µM in [7]; 0.8 µM in [8]. Also, the MBC in series [3] was 7.3 µM (≈ 14 µg/mL); in series [6], greater than 150 µM; in series [9], 83 µM (≈ 159 µg/mL); in [11], 10.4 µM (≈ 19.9 µg/mL); in series [12] it was greater than 150 µM; in series [13], 0.8 µM (≈ 1.53 µg/mL). In series [10], the HC50 at 1 h was greater than 100 µM.

As to `CC(=O)N[C@@H](CCCCN)c1nc(C)sc1C(=O)N[C@@H](C)c1nc(CCCCN)sc1C(=O)N[C@@H](C)c1nc(C)sc1C(=O)N[C@@H](CCCCN)c1nc(C)sc1C(=O)N[C@@H](C)c1nc(CCCCN)sc1C(=O)N[C@@H](C)c1nc(C)sc1C(=O)N[C@@H](CCCCN)c1nc(C)sc1C(=O)N[C@@H](C)c1nc(CCCCN)sc1C(=O)N[C@@H](C)c1nc(C)sc1C(=O)N[C@@H](CCCCN)c1nc(C)sc1C(=O)N[C@@H](C)c1nc(CCCCN)sc1C(=O)N[C@@H](C)c1nc(C)sc1C(N)=O`, the minimum inhibitory concentration (MIC) in [1] was 3.7 µM; in series [2] it was greater than 150 µM; in series [4] it was 26 µM; in series [5], 3.9 µM; in series [7], 1.6 µM; in series [8] it was 0.5 µM. For the same compound, the MBC is 1.6 µM (≈ 4.06 µg/mL) in series [3]; 57 µM (≈ 144 µg/mL) in series [6]; 5.2 µM (≈ 13.2 µg/mL) in series [9]; 3.7 µM (≈ 9.38 µg/mL) in series [11]; greater than 150 µM in series [12]; 0.5 µM (≈ 1.27 µg/mL) in [13]. Moreover, the HC50 at 1 h in series [10] was greater than 100 µM.

In the case of `CC(=O)N[C@@H](CCCCN)c1nc(C)sc1C(=O)N[C@@H](CC(C)C)c1nc(CCCCN)sc1C(=O)N[C@@H](C)c1nc(CC(C)C)sc1C(=O)N[C@@H](CCCCN)c1nc(C)sc1C(=O)N[C@@H](CC(C)C)c1nc(CCCCN)sc1C(=O)N[C@@H](C)c1nc(CC(C)C)sc1C(=O)N[C@@H](CCCCN)c1nc(C)sc1C(=O)N[C@@H](CC(C)C)c1nc(CCCCN)sc1C(=O)N[C@@H](C)c1nc(CC(C)C)sc1C(=O)N[C@@H](CCCCN)c1nc(C)sc1C(=O)N[C@@H](CC(C)C)c1nc(CCCCN)sc1C(=O)N[C@@H](C)c1nc(CC(C)C)sc1C(N)=O`, the MIC turned out to be 25 µM in [1]; 10.4 µM in series [2]; 16.7 µM in series [4]; 14.6 µM in [5]; 14.6 µM in series [7]; 4.2 µM in series [8]. Also, the MBC in series [3] stood at 16.5 µM (≈ 47.4 µg/mL); in series [6], 25 µM (≈ 71.8 µg/mL); in [9], 19 µM (≈ 54.6 µg/mL); in series [11], 25 µM (≈ 71.8 µg/mL); in [12], 12.5 µM (≈ 35.9 µg/mL); in series [13] it was 6.2 µM (≈ 17.8 µg/mL). In [10], the HC50 at 1 h was greater than 100 µM.
